Results taken from ChEMBL document CHEMBL3804761, “Synthesis of a stable and orally bioavailable englerin analogue” (Bioorg Med Chem Lett, 2016).

Columns and labels:
Format in all cases: functional
[1] = Growth inhibition of human SF268 cells assessed as cell growth at 10 uM incubated for 48 hrs by sulforhodamine B assay relative to control; settings: SF-268, 48 h, read-out: Activity
Outline: (§1)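 Run in the standard NCI 60-cell-line screen. Cells were exposed to drug for two days, and the read-out was sulforhodamine B staining. Compound was tested at a single final concentration of 10 µM in every line, and results are reported as growth percent.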

[2] = Growth inhibition of human RXF393 cells assessed as cell growth at 10 uM incubated for 48 hrs by sulforhodamine B assay relative to control; settings: RXF 393, 48 h, read-out: Activity; outline: as §1
[3] = Growth inhibition of human SF295 cells incubated for 48 hrs by sulforhodamine B assay; settings: SF-295, 48 h; for TGI: read-out: pTGI (converted)
Outline: (§2)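 NCI 60-cell-line panel, standard protocol. Cells exposed to compound for two days, growth read by sulforhodamine B staining. Tested at five 10-fold dilutions, top concentration 100 µM, to give dose-response curves.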

[4] = Growth inhibition of human HOP62 cells incubated for 48 hrs by sulforhodamine B assay; settings: HOP-62, 48 h; for TGI: read-out: pTGI (converted); outline: as §2
K562 = experiment: Growth inhibition of human K562 cells incubated for 48 hrs by sulforhodamine B assay; settings: K562, 48 h; outline: as §2
MDA-MB-435 [5] = experiment: Growth inhibition of human MDA-MB-435 cells assessed as cell growth at 10 uM incubated for 48 hrs by sulforhodamine B assay relative to control; settings: MDA-MB-435, 48 h, read-out: Activity; outline: as §1
[6] = Growth inhibition of human OVCAR4 cells incubated for 48 hrs by sulforhodamine B assay; settings: OVCAR-4, 48 h; for TGI: read-out: pTGI (converted); outline: as §2
[7] = Growth inhibition of human UO31 cells assessed as cell growth at 10 uM incubated for 48 hrs by sulforhodamine B assay relative to control; settings: UO-31, 48 h, read-out: Activity
Outline: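 NCI 60-cell line standard protocol, one-dose screen: single final concentration 10 µM, 2-day drug exposure, sulforhodamine B (SRB) endpoint; read-out is growth percent relative to untreated control.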

[8] = Growth inhibition of human UACC62 cells incubated for 48 hrs by sulforhodamine B assay; settings: UACC-62, 48 h; for TGI: read-out: pTGI (converted)
Outline: (§3)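 Tested in the standard NCI 60-cell-line protocol with two-day drug exposure and a sulforhodamine B endpoint. Compounds were first screened at a single final concentration of 10 µM, reported as growth percent. They were then run as five 10-fold dilutions starting from a high concentration of 100 µM to give dose-response curves.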

NCI/ADR-RES = experiment: Growth inhibition of human NCI/ADR-RES cells assessed as cell growth at 10 uM incubated for 48 hrs by sulforhodamine B assay relative to control; settings: read-out: Activity; outline: as §1
MCF7 = experiment: Growth inhibition of human MCF7 cells assessed as cell growth at 10 uM incubated for 48 hrs by sulforhodamine B assay relative to control; settings: MCF7, 48 h, read-out: Activity; outline: as §1
[9] = Growth inhibition of human HCT116 cells incubated for 48 hrs by sulforhodamine B assay; settings: HCT-116, 48 h; for TGI: read-out: pTGI (converted); outline: as §2
KM12 = experiment: Growth inhibition of human KM12 cells assessed as cell growth at 10 uM incubated for 48 hrs by sulforhodamine B assay relative to control; settings: KM12, 48 h, read-out: Activity; outline: as §1
NCI-H322M = experiment: Growth inhibition of human NCI-H322M cells assessed as cell growth at 10 uM incubated for 48 hrs by sulforhodamine B assay relative to control; settings: read-out: Activity; outline: as §1
[10] = Growth inhibition of human HOP62 cells assessed as cell growth at 10 uM incubated for 48 hrs by sulforhodamine B assay relative to control; settings: HOP-62, 48 h, read-out: Activity; outline: as §1
[11] = Growth inhibition of human IGROV1 cells assessed as cell growth at 10 uM incubated for 48 hrs by sulforhodamine B assay relative to control; settings: IGROV-1, 48 h, read-out: Activity; outline: as §1
[12] = Growth inhibition of human LOXIMVI cells incubated for 48 hrs by sulforhodamine B assay; settings: LOX IMVI; for TGI: read-out: pTGI (converted); outline: as §2
SN12C = experiment: Growth inhibition of human SN12C cells incubated for 48 hrs by sulforhodamine B assay; settings: for CC50: read-out: pLC50 (the source's name) (converted); for TGI: read-out: pTGI (converted); outline: as §3
NCI-H460 = experiment: Growth inhibition of human NCI-H460 cells incubated for 48 hrs by sulforhodamine B assay; settings: NCI-H460, 48 h; for CC50: read-out: pLC50 (the source's name) (converted); for TGI: read-out: pTGI (converted); outline: as §2
NCI-H226 = experiment: Growth inhibition of human NCI-H226 cells incubated for 48 hrs by sulforhodamine B assay; settings: NCI-H226, 48 h; for TGI: read-out: pTGI (converted); outline: as §2
NCI-H522 = experiment: Growth inhibition of human NCI-H522 cells assessed as cell growth at 10 uM incubated for 48 hrs by sulforhodamine B assay relative to control; settings: NCI-H522, 48 h, read-out: Activity; outline: as §1
[13] = Growth inhibition of human Caki1 cells incubated for 48 hrs by sulforhodamine B assay; settings: CAKI-1, 48 h; for TGI: read-out: pTGI (converted); outline: as §2
[14] = Growth inhibition of human Hs 578T cells assessed as cell growth at 10 uM incubated for 48 hrs by sulforhodamine B assay relative to control; settings: read-out: Activity
[15] = Growth inhibition of human OVCAR3 cells incubated for 48 hrs by sulforhodamine B assay; settings: OVCAR-3, 48 h; for TGI: read-out: pTGI (converted); outline: as §2
MDA-MB-435 [16] = experiment: Growth inhibition of human MDA-MB-435 cells incubated for 48 hrs by sulforhodamine B assay; settings: MDA-MB-435, 48 h; for TGI: read-out: pTGI (converted); outline: as §2
[17] = Growth inhibition of human OVCAR8 cells assessed as cell growth at 10 uM incubated for 48 hrs by sulforhodamine B assay relative to control; settings: OVCAR-8, 48 h, read-out: Activity; outline: as §1
[18] = Growth inhibition of human SF539 cells assessed as cell growth at 10 uM incubated for 48 hrs by sulforhodamine B assay relative to control; settings: SF-539, 48 h, read-out: Activity
Outline: (§4)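 Single-dose screen in the NCI 60-cell-line panel at one final concentration of 10 µM. Two-day drug exposure with a sulforhodamine B endpoint. Values are growth percent for each cell line.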

MDA-MB-468 = experiment: Growth inhibition of human MDA-MB-468 cells assessed as cell growth at 10 uM incubated for 48 hrs by sulforhodamine B assay relative to control; settings: MDA-MB-468, 48 h, read-out: Activity; outline: as §1
[19] = Growth inhibition of human HL-60(TB) cells assessed as cell growth at 10 uM incubated for 48 hrs by sulforhodamine B assay relative to control; settings: HL-60, 48 h, read-out: Activity; outline: as §4

## C/C(=C\C(=O)O[C@H]1[C@@H]2[C@H](C)CC[C@H]2[C@]2(C)O[C@@]1(C(C)C)C[C@H]2NC(=O)CO)c1ccccc1
[1]
  growth at 10 µM: 106%
[2]
  growth at 10 µM: 73.5%
[3]
  GI50: 36.3 µM
  LC50 (concentration causing 50% net cell kill): > 100 µM
  TGI: > 100 µM
[4]
  GI50: 43.7 µM
  LC50: > 100 µM
  TGI: > 100 µM
K562
  GI50: 31.6 µM
K562; read-out: pLC50 (the source's name) (converted)
  CC50: > 100 µM
K562; read-out: pTGI (converted)
  TGI: > 100 µM
MDA-MB-435 [5]
  growth at 10 µM: 106%
[6]
  GI50: 35.5 µM
  LC50 (concentration killing 50% of cells): > 100 µM
  TGI: > 100 µM
[7]
  growth at 10 µM: 17.5%
[8]
  GI50: 35.5 µM
  LC50 (lethal concentration, 50% net cell kill): > 100 µM
  TGI: > 100 µM
NCI/ADR-RES
  growth at 10 µM: 72.2%
MCF7
  growth at 10 µM: 89.7%
[9]
  GI50: 32.4 µM
  LC50: > 100 µM
  TGI: > 100 µM
KM12
  growth at 10 µM: 112%
NCI-H322M
  growth at 10 µM: 105%
[10]
  growth at 10 µM: 97.6%
[11]
  growth at 10 µM: 104%
[12]
  GI50: 27.5 µM
  LC50: > 100 µM
  TGI: > 100 µM
SN12C
  GI50: 11.5 µM
  CC50: > 100 µM
  TGI: 66.1 µM
NCI-H460
  GI50: 38 µM
  CC50: > 100 µM
  TGI: > 100 µM
NCI-H226
  GI50: 61.7 µM
  LC50: > 100 µM
  TGI: > 100 µM
NCI-H522
  growth at 10 µM: 92.5%
[13]
  GI50: 40.7 µM
  LC50: > 100 µM
  TGI: > 100 µM
[14]
  growth at 10 µM: -8.92%
[15]
  GI50: 32.4 µM
  LC50: > 100 µM
  TGI: 93.3 µM
MDA-MB-435 [16]
  GI50: 33.9 µM
  LC50: > 100 µM
  TGI: > 100 µM
[17]
  growth at 10 µM: 61.2%
[18]
  growth at 10 µM: 91.2%
MDA-MB-468
  growth at 10 µM: 101%

## CC(C)[C@@]12C[C@@H](NC(=O)CO)[C@@](C)(O1)[C@@H]1CC[C@@H](C)[C@H]1[C@@H]2OC(=O)/C=C/c1ccccc1
[1]
  growth at 10 µM: 84.4%
[2]
  growth at 10 µM: 63.3%
[3]
  GI50: 18.6 µM
  LC50 (concentration causing 50% net cell kill): > 50.1 µM
  TGI: > 50.1 µM
[4]
  GI50: 35.5 µM
  LC50: > 50.1 µM
  TGI: > 50.1 µM
MDA-MB-435 [5]
  growth at 10 µM: 94.6%
[6]
  GI50: 17.8 µM
  LC50 (concentration killing 50% of cells): > 50.1 µM
  TGI: > 50.1 µM
[7]
  growth at 10 µM: 57.2%
[8]
  GI50: 15.1 µM
  LC50 (lethal concentration, 50% net cell kill): > 50.1 µM
  TGI: > 50.1 µM
NCI/ADR-RES
  growth at 10 µM: 42.9%
MCF7
  growth at 10 µM: 94.4%
[9]
  GI50: 10.7 µM
  LC50: > 50.1 µM
  TGI: 38 µM
KM12
  growth at 10 µM: 111%
NCI-H322M
  growth at 10 µM: 77.8%
[10]
  growth at 10 µM: 86.8%
[11]
  growth at 10 µM: 106%
[19]
  growth at 10 µM: 91.7%
[12]
  GI50: 14.5 µM
  LC50: > 50.1 µM
  TGI: > 50.1 µM
SN12C
  GI50: 10.7 µM
  CC50: > 50.1 µM
  TGI: > 50.1 µM
NCI-H460
  GI50: 17 µM
  CC50: > 50.1 µM
  TGI: > 50.1 µM
NCI-H226
  GI50: 25.1 µM
  LC50: > 50.1 µM
  TGI: > 50.1 µM
NCI-H522
  growth at 10 µM: 76.9%
[13]
  GI50: 9.55 µM
  LC50: > 50.1 µM
  TGI: > 50.1 µM
[14]
  growth at 10 µM: 9%
[15]
  GI50: 14.8 µM
  LC50: > 50.1 µM
  TGI: 49 µM
MDA-MB-435 [16]
  GI50: 18.2 µM
  LC50: > 50.1 µM
  TGI: > 50.1 µM
[17]
  growth at 10 µM: 51.5%
[18]
  growth at 10 µM: 97.2%
MDA-MB-468
  growth at 10 µM: 91.3%
